In ChEMBL document CHEMBL5653617, “Inhibition of BRD4 attenuates tumor cell self-renewal and suppresses stem cell signaling in MYC driven medulloblastoma” (Oncotarget, 2014):
Calls of active or inactive are those of the source.

How the values were obtained:
D283 Med [1] = assay: Antiproliferative activity in human D283 Med cells assessed as inhibition of cell growth at 300 nM by flow cytometry analysis; type: functional, cell-based
Summary of the method: (§1)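 ViaCount flow cytometric cell count. Cells seeded in medium, DMSO or drug added 24 h later, cultured a further 48 h. Cells then pelleted, washed, stained with Viacount reagent and counted on a Guava cytometer. Vehicle control DMSO.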

D458 Med [2] = assay: Antiproliferative activity in human D458 Med cells assessed as inhibition of cell growth at 300 nM by flow cytometry analysis; type: functional, cell-based; summary of the method: as §1
Daoy [3] = assay: Induction of cell cycle arrest in human Daoy cells assessed as accumulation of cells at G1 phase at 300 nM incubated for 48 hrs by flow cytometry analysis (reference value: 50.67 +/- 3.19%); type: functional
D425 Med = assay: Induction of cell cycle arrest in human D425 Med cells assessed as accumulation of cells at G1 phase at 300 nM incubated for 48 hrs by flow cytometry analysis (reference value: 33.715 +/- 0.495%); type: functional
D458 Med [4] = assay: Induction of cell cycle arrest in human D458 Med cells assessed as accumulation of cells at G1 phase at 300 nM incubated for 48 hrs by flow cytometry analysis (reference value: 35.85 +/- 1.37%); type: functional
Daoy [5] = assay: Induction of cell cycle arrest in human Daoy cells assessed as S phase cells at 300 nM incubated for 48 hrs by flow cytometry analysis (reference value: 15.39 +/- 1.73%); type: functional
D283 Med [6] = assay: Induction of cell cycle arrest in human D283 Med cells assessed as S phase cells at 300 nM incubated for 48 hrs by flow cytometry analysis (reference value: 19.88 +/- 1.26 %); type: functional
D458 Med [7] = assay: Induction of cell cycle arrest in human D458 Med cells assessed as G2/M phase cells at 300 nM incubated for 48 hrs by flow cytometry analysis (reference value: 18.72 +/- 2.62%); type: functional
Daoy [8] = assay: Induction of senescence in human Daoy cells assessed as increase in p16 mRNA expression at 300 nM by RT-qPCR analysis; type: functional, cell-based
Summary of the method: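 Cells treated with 300 nM drug or DMSO. p16, p21 and p27 mRNA measured by TaqMan qPCR with ΔΔCt quantitation, in triplicate.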

Daoy [9] = assay: Induction of senescence in human Daoy cells assessed as increase in p21 protein expression at 300 nM by immunoblot analysis; type: functional, cell-based
Summary of the method: (§2)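 Protein lysates prepared in RIPA buffer with protease inhibitors. Standard western blot with HRP-conjugated secondary antibodies and chemiluminescent detection.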

Daoy [10] = assay: Induction of senescence in human Daoy cells assessed as increase in p27 protein expression at 300 nM by immunoblot analysis; type: functional, cell-based; summary of the method: as §2
[11] = Toxicity in athymic nude mouse xenografted with human Daoy cells assessed as change in body weight at 50 mg/kg, ip administered 5 days a week for 4 weeks and measured after 20 days; type: organism-based; details: in vivo, 1152 h, time 48 day
Summary of the method: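 Daoy cells (1.0×10^7 in PBS) injected into the flank of athymic nude mice. Dosing began once tumors were palpable, at a mean of 52 days post inoculation. 50 mg/kg i.p. or DMSO vehicle given 5 days/week for 4 weeks, n=10, with tumors followed a further 20 days. Volume by caliper as π/6 × L × W × H. Body weight recorded 3 times weekly.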

Daoy [12] = assay: In vivo inhibition of BRD4 in athymic nude mouse xenografted with human Daoy cells assessed as reduction in SOX2 mRNA expression in tumor at 50 mg/kg, ip measured after 5 days by RT-qPCR analysis; type: functional, organism-based; details: time 5.0 day
Summary of the method: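 Xenograft tumors from mice dosed 50 mg/kg i.p. or DMSO vehicle, n = 3 each. SOX2 mRNA measured by TaqMan qPCR with ΔΔCt quantitation, in triplicate.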

Medulloblastoma cell = assay: Cytotoxicity against patient-derived Medulloblastoma cells assessed as reduction in cell viability at 300 nM by LDH assay; type: functional, cell-based; details: Homo sapiens
Summary of the method: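 Primary tumor slices cultured as described and treated daily from day 5 with DMSO, 300 nM drug, or mitomycin C (50 ug/mL). Spent medium was collected at each change and stored at -80 °C. LDH activity was measured by kit and normalized to the mitomycin C treatment.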

Daoy [13] = assay: Downregulation of CRIP1 gene expression in human Daoy cells at 300 nM by GSEA method; type: functional, cell-based
Summary of the method: (§3)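 Daoy cells treated with DMSO or 300 nM drug. RNA extracted and hybridized to Affymetrix HG-ST2.0 arrays. Analysis in R/Bioconductor with gene set enrichment analysis. Regulated transcripts defined as p < 0.05, FDR < 0.05, fold change < 0.67 (down) or > 1.5 (up).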

Daoy [14] = assay: Downregulation of CENPF gene expression in human Daoy cells at 300 nM by GSEA method; type: functional, cell-based; summary of the method: as §3
Daoy [15] = assay: Downregulation of CDC25B gene expression in human Daoy cells at 300 nM by GSEA method; type: functional, cell-based; summary of the method: as §3
[16] = molecular target: Bromodomain-containing protein 4 (Homo sapiens) (UniProt O60885); details: D283 Med, dose 300.0 nM
[17] = molecular target: Bromodomain-containing protein 4 (Homo sapiens) (UniProt O60885); details: D425 Med, dose 300.0 nM
[18] = molecular target: Bromodomain-containing protein 4 (Homo sapiens) (UniProt O60885); details: D283 Med, dose 300.0 nM; remark: listed apart in the source
[19] = molecular target: Bromodomain-containing protein 4 (Homo sapiens) (UniProt O60885); details: D458 Med, dose 300.0 nM
[20] = molecular target: Bromodomain-containing protein 4 (Homo sapiens) (UniProt O60885); details: D425 Med, dose 300.0 nM; remark: listed apart in the source
[21] = molecular target: Bromodomain-containing protein 4 (Homo sapiens) (UniProt O60885); details: Daoy, dose 300.0 nM
[22] = molecular target: Bromodomain-containing protein 4 (Homo sapiens) (UniProt O60885); details: Daoy, dose 300.0 nM; remark: listed apart in the source
[23] = molecular target: Bromodomain-containing protein 4 (Homo sapiens) (UniProt O60885); details: Daoy, dose 300.0 nM; remark: listed apart in the source
[24] = molecular target: Bromodomain-containing protein 4 (Homo sapiens) (UniProt O60885); details: D283 Med, dose 300.0 nM; remark: listed apart in the source
[25] = molecular target: Bromodomain-containing protein 4 (Homo sapiens) (UniProt O60885); details: D425 Med, dose 300.0 nM; remark: listed apart in the source
[26] = molecular target: Bromodomain-containing protein 4 (Homo sapiens) (UniProt O60885); details: D425 Med, dose 300.0 nM; remark: listed apart in the source
[27] = molecular target: Bromodomain-containing protein 4 (Homo sapiens) (UniProt O60885); details: D458 Med, dose 300.0 nM; remark: listed apart in the source
[28] = molecular target: Bromodomain-containing protein 4 (Homo sapiens) (UniProt O60885); details: D458 Med, dose 300.0 nM; remark: listed apart in the source
[29] = molecular target: Bromodomain-containing protein 4 (Homo sapiens) (UniProt O60885); details: D458 Med, dose 300.0 nM; remark: listed apart in the source

With Cc1sc2c(c1C)C(c1ccc(Cl)cc1)=N[C@@H](CC(=O)OC(C)(C)C)c1nnc(C)n1-2 the Activity (D283 Med [1]) was “Active”, the Activity (D458 Med [2]) was “Active” and the Activity (Daoy [3]) was 79.416%. For the same compound, the Activity (D425 Med) was 39.393%, the Activity (D458 Med [4]) was 46.86% and the Activity (Daoy [5]) was 3.736%. For the same compound, the Activity (D283 Med [6]) was 14.093%, the Activity (D458 Med [7]) was 23.266% and the Activity (Daoy [8]) was “Active”. For the same compound, the Activity (Daoy [9]) was “Active”, the Activity (Daoy [10]) was “Active” and the Activity [11] was “Non-Toxic”. The inhibition (Daoy [12]) was “Active”, the Activity (Medulloblastoma cell) was “inactive” and the Activity (Daoy [13]) was “Active”. For the same compound, the Activity (Daoy [14]) was “Active”, the Activity (Daoy [15]) was “Active” and the inhibition [16] was “Active”. For the same compound, the inhibition [17] was “Active”, the inhibition [18] was “Active” and the inhibition [19] was “Active”. The inhibition [20] was “Active”, the inhibition [21] was “Active” and the inhibition [22] was “Active”. For the same compound, the inhibition [23] was “Active”, the inhibition [24] was “Active” and the inhibition [25] was “Active”. For the same compound, the inhibition [26] was “Active”, the inhibition [27] was “Active” and the inhibition [28] was “Active”. The inhibition [29] was “Active”.
